{
  "source": "paper PMC9218157",
  "about": "(Heliyon, 2022)",
  "key": {"[1]": {"experiment": "Superoxide anion radical scavenging activity", "conditions": "mean ± SE; concentration showing 50% of antioxidant activity", "how_it_was_run": "(§1)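 Procedure taken from a cited method; the paper gives no reagent levels, times or read-out wavelength. Test compounds were a pyridine Schiff base ligand and its Cu(II) and Zn(II) complexes, with butylated hydroxyanisole (BHA) as positive control.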"}, "[2]": {"experiment": "ABTS cation radical scavenging activity", "conditions": "mean ± SE; concentration showing 50% of antioxidant activity", "how_it_was_run": "as §1"}, "[3]": {"experiment": "DPPH free radical scavenging activity", "conditions": "mean ± SE; concentration showing 50% of antioxidant activity", "how_it_was_run": "as §1"}, "[4]": {"molecular_target": "T1, type-VI B porcine pancreatic α-amylase (Sus scrofa, UniProt P00690)", "T1 sequence (P00690 16-511)": "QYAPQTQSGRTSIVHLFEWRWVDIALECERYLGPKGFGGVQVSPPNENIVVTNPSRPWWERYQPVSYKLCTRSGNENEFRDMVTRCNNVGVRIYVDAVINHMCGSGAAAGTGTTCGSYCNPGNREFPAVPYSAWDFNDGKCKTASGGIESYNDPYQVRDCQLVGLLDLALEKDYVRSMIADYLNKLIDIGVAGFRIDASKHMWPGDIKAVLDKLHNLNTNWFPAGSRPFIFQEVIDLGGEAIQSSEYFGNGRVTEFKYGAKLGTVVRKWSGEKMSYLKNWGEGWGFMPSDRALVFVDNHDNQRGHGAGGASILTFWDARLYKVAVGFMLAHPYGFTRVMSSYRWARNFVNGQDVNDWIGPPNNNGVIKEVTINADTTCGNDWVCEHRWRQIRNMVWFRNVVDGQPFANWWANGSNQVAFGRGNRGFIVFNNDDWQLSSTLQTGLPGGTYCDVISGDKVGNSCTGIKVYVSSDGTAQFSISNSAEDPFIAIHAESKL", "experiment": "Inhibition of α-amylase", "assay_type": "biochemical"}},
  "note": "Marks after values point to notes of the source that are not given here.",
  "data": [
    {"smiles": "COc1cc(C=Nc2ccc([N+](=O)[O-])cn2)ccc1O", "note": "[HL, 2-methoxy-4-(((5-nitropyridin-2-yl)imino)methyl)phenol]", "values": [
      {"measurement": "EC50 Radical scavenging activities Superoxide", "setting": "[1]", "result": "5.25 ± 2.35^d mg/mL"},
      {"measurement": "EC50 Radical scavenging activities ABTS", "setting": "[2]", "result": "4.65 ± 0.61^d mg/mL"},
      {"measurement": "EC50 Radical scavenging activities DPPH", "setting": "[3]", "result": "3.10 ± 0.47^d mg/mL"},
      {"measurement": "IC50", "setting": "[4]", "result": 11.3, "unit": "mM"}
    ]}
  ]
}
